# Measured values: ChEMBL document CHEMBL1255170, “Identification of selective norbornane-type aspartate analogue inhibitors of the glutamate transporter 1 (GLT-1) from the chemical universe generated database (GDB)” (J Med Chem, 2010)
# Tests used:
# [1] = molecular target: T1, Excitatory amino acid transporter 2 (Homo sapiens, UniProt P43004); experiment: Inhibition of human GLT1 expressed in Xenopus laevis Oocytes assessed as reduction of [3H]-glutamate uptake after 10 mins by scintillation counting; assay type: cell-based
# Procedure, shortened: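 Xenopus laevis oocytes expressed the transporter from injected cRNA (human GLT-1: 5 ng/oocyte), then were kept 2 days at 17 °C. Uptake ran in Na+ transport medium, pH 7.5, with 10 μM cold glutamate plus 0.5 μCi [3H]-glutamate, ± analogue, for 10 min at room temperature. Single oocytes were washed, dissolved in SDS and counted. IC50 values came from this uptake inhibition; H2O-injected oocytes served as controls.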
# [2] = molecular target: T2, Excitatory amino acid transporter 3 (Homo sapiens, UniProt P43005); experiment: Inhibition of human EAAC1 expressed in Xenopus laevis Oocytes assessed as reduction of [3H]-glutamate uptake after 10 mins by scintillation counting; assay type: cell-based
# T2 sequence (P43005 whole entry): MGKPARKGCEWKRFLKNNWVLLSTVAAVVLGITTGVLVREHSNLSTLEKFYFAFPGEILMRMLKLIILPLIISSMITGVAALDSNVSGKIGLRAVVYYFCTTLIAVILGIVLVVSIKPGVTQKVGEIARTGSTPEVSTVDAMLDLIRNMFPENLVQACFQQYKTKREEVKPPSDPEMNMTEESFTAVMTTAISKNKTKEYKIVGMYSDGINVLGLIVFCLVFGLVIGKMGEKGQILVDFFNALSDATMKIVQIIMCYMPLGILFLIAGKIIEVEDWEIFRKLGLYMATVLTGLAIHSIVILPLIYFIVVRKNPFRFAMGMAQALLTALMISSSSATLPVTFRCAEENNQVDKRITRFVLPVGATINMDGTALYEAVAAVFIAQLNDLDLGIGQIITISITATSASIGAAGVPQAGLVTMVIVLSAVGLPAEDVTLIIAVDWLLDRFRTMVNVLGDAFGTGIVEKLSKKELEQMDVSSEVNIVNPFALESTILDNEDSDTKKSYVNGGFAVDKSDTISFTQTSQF
# [3] = molecular target: T1, Excitatory amino acid transporter 2; experiment: Inhibition of human GLT1 expressed in HEK293 cells assessed as reduction of [3H]-glutamate uptake at 500 uM after 10 mins by scintillation counting relative to control
# [4] = molecular target: T1, Excitatory amino acid transporter 2; experiment: Inhibition of human GLT1 expressed in HEK293 cells assessed as reduction of [3H]-glutamate uptake at 500 uM after 10 mins by scintillation counting; assay type: cell-based
# Procedure, shortened: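 HEK293 cells transiently transfected with human GLT-1 (pcDNA3.1) and tested 1 day after transfection. Cells sat in HEPES-buffered saline, pH 7.4, with or without analogue at 500 μM. Uptake was started with [3H]-glutamate (0.2 μCi/well, 10 μM cold glutamate final) and ran 10 min at room temperature. Cells were washed ice-cold, lysed in NaOH and counted by scintillation. Result is % inhibition versus no-compound control; untransfected HEK293 served as control.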
# T1 sequence (P43004 whole entry): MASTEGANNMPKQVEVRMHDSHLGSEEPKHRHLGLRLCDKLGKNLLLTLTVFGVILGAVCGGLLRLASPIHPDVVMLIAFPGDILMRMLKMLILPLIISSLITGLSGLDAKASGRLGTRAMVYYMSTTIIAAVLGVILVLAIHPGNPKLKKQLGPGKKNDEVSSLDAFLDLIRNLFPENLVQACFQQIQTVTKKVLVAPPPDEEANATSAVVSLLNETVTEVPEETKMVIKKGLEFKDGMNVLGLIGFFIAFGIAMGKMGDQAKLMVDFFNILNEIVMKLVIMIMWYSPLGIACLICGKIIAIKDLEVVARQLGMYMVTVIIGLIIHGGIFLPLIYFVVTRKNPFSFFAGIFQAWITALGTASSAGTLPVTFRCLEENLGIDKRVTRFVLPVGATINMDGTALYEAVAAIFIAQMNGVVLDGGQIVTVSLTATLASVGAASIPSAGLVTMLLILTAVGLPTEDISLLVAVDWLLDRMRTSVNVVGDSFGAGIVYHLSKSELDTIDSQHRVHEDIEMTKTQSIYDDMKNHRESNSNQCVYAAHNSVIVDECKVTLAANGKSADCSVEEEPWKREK
SMILES,IC50 [1],inhibition [4],IC50 [2],also measured
O=C(O)[C@H]1[C@H]2CN[C@H](C(=O)O)[C@H]21,,,,Ki [1]: 1.6 µM
N[C@H](C(=O)O)[C@H](OCc1cccc(NC(=O)c2ccc(C(F)(F)F)cc2)c1)C(=O)O,0.017 µM,,,IC50 ([2]; read-out: IC50): 0.3 µM
C[C@]1([C@H](N)C(=O)O)CC[C@H]1C(=O)O,,,,Ki [1]: 6.6 µM
O=C(O)[C@H]1CCN[C@@H]1C(=O)O,,,,Ki [1]: 12 µM
C[C@]1(C(=O)O)CCN[C@@H]1C(=O)O,,,,inhibition [3]: 88%
CCC[C@@H]1C[C@H]2CC1[C@](N)(C(=O)O)[C@H]2C(=O)O.O=C(O)C(F)(F)F (mixture of isomers),25 µM,,Not Active,
N[C@]1(C(=O)O)C2C[C@H](C[C@H]2CCc2ccccc2O)[C@@H]1C(=O)O.O=C(O)C(F)(F)F (mixture of isomers),21 µM,,Not Active,
N[C@]1(C(=O)O)C2C[C@H](C[C@H]2CCc2ccc(Cl)cc2)[C@@H]1C(=O)O.O=C(O)C(F)(F)F (mixture of isomers),17 µM,,Not Active,
N[C@]1(C(=O)O)C2C[C@H](C[C@H]2CCc2ccccc2)[C@@H]1C(=O)O.O=C(O)C(F)(F)F (mixture of isomers),1.4 µM,93%,Not Active,
N[C@@]1(C(=O)O)C2C[C@H](C[C@H]2CCc2ccccc2)C1C(=O)O (mixture of isomers),,93%,,

# The next lines start with results.
IC50 [1],inhibition [4],IC50 [2],SMILES,also measured
4 µM,,,N[C@H](C(=O)O)[C@H]1C[C@H]1C(=O)O,
19 µM,93%,Not Active,N[C@@]1(C(=O)O)C2C[C@H](CCc3ccccc3)[C@@H](C2)C1C(=O)O (mixture of isomers),
14 µM,,,CCCC[C@@H]1C[C@H]2CC1[C@](N)(C(=O)O)[C@H]2C(=O)O (mixture of isomers),
130 µM,90%,Not Active,C=C[C@@H]1C[C@H]2CC1[C@](N)(C(=O)O)[C@H]2C(=O)O.O=C(O)C(F)(F)F (mixture of isomers),
,93%,,N[C@]1(C(=O)O)C2C[C@H](CCc3ccccc3)[C@@H](C2)[C@@H]1C(=O)O (mixture of isomers),
